Data set [1] is described as follows: folding enthalpy; higher = less favourable; fluorescence melt of hairpins on a sequencing array, two-state fit. To be noted: sodium 0.088 M. An outline of the steps: (§1)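 Folding enthalpy and melting temperature come from bootstrapped two-state fits to Cy3 fluorescence of library hairpins carrying annealed Cy3 and quencher oligos on a sequenced MiSeq flow cell. Imaging was done in 50 mM Na-HEPES pH 8.0, 25 mM NaCl, stepping by 2.5 °C up to 60 °C, and signals were normalised to pre-quench Cy3 and to control constructs. Results of four replicates were combined by inverse variance, and fitted temperatures were raised by 9.35 °C to match UV melts.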

Data set [2] is described as follows: melting temperature; fluorescence melt of hairpins on a sequencing array, two-state fit, raised by 9.35 °C to match UV melts. To be noted: sodium 0.088 M. In short, it runs like this: as §1

Regarding GATCAAGACCTTGATC ((((((....)))))), in data set [1], the folding enthalpy is -40.2 kcal/mol. For the same sequence, in data set [2], the Tm was determined as 50.1 °C.

In the case of GATCAAGAGCTTGATC ((((((....)))))), in data set [1], the folding enthalpy is -38.2 kcal/mol. Besides, the Tm in data set [2] was 42.2 °C.

With GATCAAGATCTTGATC ((((((....)))))), in data set [1], the folding enthalpy is -47.1 kcal/mol. Also, the Tm in data set [2] is 49.9 °C.

Take GATCAAGCACTTGATC ((((((....)))))): in data set [1], the folding enthalpy was -38.4 kcal/mol. Also, in data set [2], the Tm was found to be 50.4 °C.

Regarding GATCAAGCGTTGATC ((((((...)))))), in data set [1], the folding enthalpy is -29.6 kcal/mol. In addition, the Tm in data set [2] worked out at 40.2 °C.

For GATCAAGCTATTGATC ((((((....)))))), the folding enthalpy in data set [1] was -40.8 kcal/mol. Also, the Tm in data set [2] is 50.2 °C.

As for GATCAAGGAAACCTGATC (((((.(....).))))), the folding enthalpy in data set [1] was -29.1 kcal/mol. For the same sequence, in data set [2], the Tm was determined as 35.6 °C.

In the case of GATCAAGGAGTTGATC ((((((....)))))), the folding enthalpy in data set [1] was -29.5 kcal/mol. Further, the Tm in data set [2] is 45.3 °C.

Consider GATCAAGGCATTGATC ((((((....)))))), for which the folding enthalpy in data set [1] is -34.5 kcal/mol. The Tm in data set [2] amounted to 50.5 °C.

For the sequence GATCAAGGCTTGATC ((((((...)))))), in data set [1], the folding enthalpy was -49.3 kcal/mol. For the same sequence, in data set [2], the Tm was 47.8 °C.

In the case of GATCAAGGGTTTGATC ((((((....)))))), the folding enthalpy in data set [1] was -26.2 kcal/mol. Besides, in data set [2], the Tm turned out to be 43 °C.

Take GATCAAGTATTTGATC ((((((....)))))): the folding enthalpy in data set [1] was -37.8 kcal/mol. For the same sequence, the Tm in data set [2] was found to be 50.3 °C.

Regarding GATCAATGAATTGATC ((((((....)))))), the folding enthalpy in data set [1] was -34.6 kcal/mol. Besides, the Tm in data set [2] turned out to be 46.3 °C.

As for GATCAATGGATTGATC ((((((....)))))), in data set [1], the folding enthalpy was -28.3 kcal/mol. Further, the Tm in data set [2] was found to be 45.2 °C.

Consider GATCAATGTCTTGATC ((((((....)))))), for which the folding enthalpy in data set [1] is -27.9 kcal/mol. The Tm in data set [2] was determined as 43.5 °C.

With GATCAATTGATTGATC ((((((....)))))), the folding enthalpy in data set [1] is -36.5 kcal/mol. Further, the Tm in data set [2] was found to be 47.2 °C.

Take GATCAATTGGTTGATC ((((((....)))))): in data set [1], the folding enthalpy is -40.5 kcal/mol. In addition, the Tm in data set [2] came out at 45.8 °C.

Turning to GATCAATTGTTGATC ((((((...)))))), the folding enthalpy in data set [1] is -30.6 kcal/mol. In data set [2], the Tm amounted to 41.5 °C.

GATCAATTTTTGATC ((((((...)))))): in data set [1], the folding enthalpy was -33.6 kcal/mol. Also, in data set [2], the Tm is 45.9 °C.

For the sequence GATCACAAAAGTGATC ((((((....)))))), the folding enthalpy in data set [1] is -36.8 kcal/mol. In addition, the Tm in data set [2] amounted to 54.7 °C.

In the case of GATCACAACAGTGATC ((((((....)))))), in data set [1], the folding enthalpy is -41.7 kcal/mol. For the same sequence, the Tm in data set [2] is 58.7 °C.

For the sequence GATCACAACGGTGATC ((((((....)))))), the folding enthalpy in data set [1] is -38.7 kcal/mol. In addition, the Tm in data set [2] was determined as 56 °C.

For the sequence GATCACACAAGTGATC ((((((....)))))), the folding enthalpy in data set [1] was -42.4 kcal/mol. Besides, the Tm in data set [2] worked out at 56.2 °C.

Take GATCACACCCGTGATC ((((((....)))))): the folding enthalpy in data set [1] is -35.2 kcal/mol. Also, the Tm in data set [2] was found to be 57.8 °C.

GATCACACTGTGATC ((((((...)))))): the folding enthalpy in data set [1] is -41.8 kcal/mol. Further, the Tm in data set [2] is 55.6 °C.

Turning to GATCACAGAGGTGATC ((((((....)))))), the folding enthalpy in data set [1] is -27.4 kcal/mol. Also, in data set [2], the Tm was 55.9 °C.

On to GATCACAGAGTGATC ((((((...)))))), for which the folding enthalpy in data set [1] was -35 kcal/mol. The Tm in data set [2] worked out at 60.8 °C.

For GATCACAGCGGTGATC ((((((....)))))), in data set [1], the folding enthalpy is -29.1 kcal/mol. In data set [2], the Tm amounted to 56.3 °C.

For GATCACAGGGGTGATC ((((((....)))))), the folding enthalpy in data set [1] is -33.6 kcal/mol. For the same sequence, the Tm in data set [2] was 56.2 °C.

On to GATCACAGTCGTGATC ((((((....)))))), for which the folding enthalpy in data set [1] is -44.9 kcal/mol. The Tm in data set [2] is 56.2 °C.

Regarding GATCACATGAGTGATC ((((((....)))))), in data set [1], the folding enthalpy was -42.1 kcal/mol. Further, the Tm in data set [2] was 55.7 °C.

On to GATCACATTCGTGATC ((((((....)))))), for which the folding enthalpy in data set [1] was -39.2 kcal/mol. The Tm in data set [2] was found to be 59.4 °C.

GATCACATTGGTGATC ((((((....)))))): in data set [1], the folding enthalpy was -40.1 kcal/mol. Also, the Tm in data set [2] is 56.7 °C.

For the sequence GATCACCAGCGTGATC ((((((....)))))), in data set [1], the folding enthalpy is -43.3 kcal/mol. Also, in data set [2], the Tm stood at 53.8 °C.

In the case of GATCACCCAAGTGATC ((((((....)))))), the folding enthalpy in data set [1] was -46.8 kcal/mol. In data set [2], the Tm is 55.7 °C.

GATCACCCCCGTGATC ((((((....)))))): the folding enthalpy in data set [1] is -36 kcal/mol. The Tm in data set [2] came to 55 °C.

In the case of GATCACCCCGTGATC ((((((...)))))), in data set [1], the folding enthalpy is -43.2 kcal/mol. Besides, in data set [2], the Tm worked out at 57.5 °C.

Turning to GATCACCCGAAAGGGATC (((..(((....)))))), the folding enthalpy in data set [1] is -14 kcal/mol. The Tm in data set [2] is 35.5 °C.

Source of the values: the array DNA melting data of Ke et al. (doi:10.1101/2024.01.08.574731).
